APP transl inh: APP translation inhibition. SH-SY5Y APP 5'UTR-luciferase reporter, luminescence. inhibition, % at 2 µM. actives 0.82% (n = 190,000). AID 1285;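 active = inhibition above a set limit, derived from the sample mean plus 3 SD, cut at about 45% in these data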
MT stabilize HCS: microtubule stabilization, imaging screen. HeLa tubulin immunostaining HCS, 24 h; share of cells brighter than vehicle mean+2SD. % tubulin-high responders, % at 10 µM. actives 0.83% (n = 200,000). AID 2205;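 active = plate Z-score above 3 for both tubulin-high and condensed-nucleus cell shares, with cell loss under 80%, at 10 µM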;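 note: anti alpha tubulin signal scored within the nucleus-defined area of each cell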
BaF3 parental: parental Ba/F3 viability inhibition as JAK2V617F counter-screen. CellTiter-Glo ATP luminescence. inhibition, % at 5.6 µM. actives 1.1% (n = 220,000);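 active = inhibition above a per-campaign cutoff, the mean inhibition of all tested compounds plus 3 SD, cut at about 27% in these data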
Ba/F3 V617F tox: lowers viability of Ba/F3 cells expressing EpoR and JAK2V617F. inhibition, % at 5.6 µM. ATP luminescence. actives 1.1% (n = 220,000). AID 1446;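 active = inhibition above the campaign mean plus 3 SD over all tested compounds, cut at about 24% in these data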;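 note: cytokine-independent growth of Ba/F3 cells driven by EpoR plus mutant JAK2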
b-catenin transl: alters nuclear translocation of beta-catenin in HeLa cells; immunofluorescence imaging; nuclear translocation activity, % at 5 µM; actives 0.3% (n = 190,000); AID 1665;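 active = nuclear translocation activity above 50% at 5 µM, with a well cell count of 50 or more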;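 note: per-cell ratio of nuclear to cytoplasmic median beta-catenin stain intensity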
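Test system: human HeLa cell line; Doses: 5 µM primary, 0.02–20 µM confirmation; Incubation: 24 h compound exposure, 37°C; Detection: beta-catenin immunofluorescence imaging with DAPI; Read-out: beta-catenin nuclear/cytoplasmic ratio, % activation.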
L major viab: reduces viability of Leishmania major promastigotes | resazurin fluorescence viability | actives 9% (n = 200,000) | inhibition, % at 10 µM; in the data active = inhibition above about 50%;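 note: promastigotes grown with compound for 44 hours at 28 °C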
Each line names hits and unclear results; the compound was inactive in the other large screens. Most compounds without a hit are left out; they make up all but 9.6% or so of the library.

C=CCSc1nc2[nH]ncc2c(=O)[nH]1	none
COc1ccccc1N1CCN(/N=C/c2cccc(OC)c2OC)CC1	none
Cc1c(N=Cc2cccs2)c(=O)n(-c2ccccc2)n1C	none
CCn1c(C)c(C2=CCN(S(=O)(=O)c3ccc(C)cc3)CC2)c2ccccc21	none
CCC(C(=O)Nc1cnccn1)c1ccccc1 (stereo not drawn)	none
COc1cc(OC)cc(C(=O)NNC(=S)Nc2ccc(S(N)(=O)=O)cc2)c1	none
O=C(Nc1ccc(C(=O)Oc2ccccc2)c(O)c1)c1ccccc1	none
Cc1[nH]c2ccccc2c1CCN(Cc1cccnc1)C(=S)Nc1cccc(F)c1	BaF3 parental 30, Ba/F3 V617F tox 27, L major viab 100
CN1CCN(C(=O)c2ccc3ccccc3c2)CC1	L major viab 87
CCOC(=O)c1ccccc1NC(=O)c1cc(S(=O)(=O)N2CCOCC2)ccc1F	none (no result: b-catenin transl)
Cc1c(-c2nc(-c3ccc(C(C)(C)C)cc3)no2)n(C)oc1=O	none (no result: APP transl inh, MT stabilize HCS, L major viab)
Cc1ccc(C)c2nc(Cl)c(C3NC(=O)c4ccccc4N3)cc12 (stereo not drawn)	MT stabilize HCS 16
CCN(CC)S(=O)(=O)c1ccc(N2CCOCC2)c(NC(=O)CCC2CCCCC2)c1	none
COc1ccc(Cc2noc(CN(C)CC3(N4CCOCC4)CCCCC3)n2)cc1OC	none
Cc1cccc(NC(=S)N/N=C/c2cccc(O)c2)c1C	BaF3 parental 51.5, Ba/F3 V617F tox 77.9 (no result: APP transl inh, MT stabilize HCS, L major viab)
CN1CCC(N(C)CC(=O)Nc2cccc(Oc3ccccc3)c2)CC1	L major viab 96
CN(C)C(=O)c1sccc1Oc1ccc(F)cc1[N+](=O)[O-]	none
COc1ccc(N2CCN(C(=S)NCc3ccccc3)CC2)cc1	none
O=C(NCC(=O)N(c1ccc(F)cc1)C(C(=O)NC1CCCC1)c1cccnc1)c1cccs1 (stereo not drawn)	none
CSc1nccc(Oc2ccc(C#N)cc2)n1	none
N=c1ncn(CC(O)CO)c2nc(N3CCOCC3)[nH]c12 (stereo not drawn)	none (no result: b-catenin transl)
CN(CCc1ccccn1)C(=S)Nc1ccc(Cl)cc1Cl	none
CC(=O)NC1=NN(C(C)=O)C(C)(CCS(=O)(=O)c2ccc(Br)cc2)S1 (stereo not drawn)	none
O=S(=O)(Nc1nc2ccccc2nc1Nc1cccc(S(=O)(=O)N2CCCCC2)c1)c1ccccc1	L major viab 69.0 (no result: b-catenin transl)
CSc1nsc2nc(=O)c(/C=C3\C=Nc4ccccc43)c(N)n12	BaF3 parental 56.0
CCOC(=O)c1ccc(N/C(=N\S(=O)(=O)c2ccc(F)cc2F)c2ccccc2)cc1	none
CCc1c(C)c(C#N)c2nc3ccccc3n2c1NCC1CCCO1 (stereo not drawn)	L major viab 68
O=C(NCCCN1CCOCC1)C(=O)N/N=C/c1c2ccccc2cc2ccccc12	MT stabilize HCS 22
CCOc1cc(CNCCO)c(Cl)cc1OCC(=O)NCCc1ccccc1	L major viab 91
O=C(Cn1nnc(-c2cccc(C(F)(F)F)c2)n1)NNS(=O)(=O)c1cccc(C(F)(F)F)c1	none (no result: APP transl inh, MT stabilize HCS, L major viab)
COc1ccc(-c2nc3oc4cc(OC)ccc4c(=O)c3c(=O)n2Cc2ccco2)cc1	L major viab 73
Cc1sc(-n2c(C)cc(/C=N/n3cnnc3)c2C)c(C#N)c1C	L major viab 77.0
Cc1ccc(-c2nc(SCC(=O)NCCN3C(=O)CSC3=O)[nH]c2-c2ccc(C)cc2)cc1	L major viab 81
CN(C)CCCNC(=O)c1ccc(-c2ccccc2)cc1	L major viab 86
O=C(CCCn1c(=S)[nH]c2cc3c(cc2c1=O)OCO3)N1CCN(c2ncccn2)CC1	BaF3 parental 57, Ba/F3 V617F tox 64
Cc1ccc(C(CC(=O)c2ccc(Cl)cc2)C(=O)O)cc1 (stereo not drawn)	none
Cc1cccc(C)c1OCCCN1CCCC1	none (no result: b-catenin transl)
NC(=O)Cn1cnc2nc3n(c2c1=O)CCC3	none
CC(=O)Cc1nsc(NC(=O)c2ccc(-c3cc(Cl)ccc3Cl)o2)n1	MT stabilize HCS 26, b-catenin transl 132
CCC1(CC)NC(=O)N(CC(=O)Nc2ccc(S(=O)(=O)N3CCOCC3)cc2)C1=O	none
COc1ccccc1CNC(=O)C1CCC(CNc2c(N3CCC(C)CC3)c(=O)c2=O)CC1 (stereo not drawn)	none (no result: APP transl inh, MT stabilize HCS, L major viab)
c1ccc(-n2c3ccccc3c3ccccc32)cc1	none (no result: APP transl inh, MT stabilize HCS, L major viab)
C[C@H]1[C@H](C)CC[C@]2(C)CC[C@]3(C)C(=CC[C@@H]4[C@@]5(C)CC[C@@H](O)[C@](C)(C(=O)O)[C@@H]5CC[C@]43C)[C@H]12	none (no result: APP transl inh, MT stabilize HCS, BaF3 parental, Ba/F3 V617F tox, L major viab)
CCn1c(=N)n(CC(=O)C(C)(C)C)c2ccccc21	APP transl inh 64
COc1ccc(CCNC(=O)C2CCN(S(=O)(=O)c3c(C)noc3C)CC2)cc1OC	L major viab 53
CCOc1cc(NC(=O)c2ccccn2)c(OCC)cc1NC(=O)c1ccccc1	none
COCCn1nnnc1C(C(C)C)N(Cc1cccnc1)Cc1ccccc1Cl (stereo not drawn)	L major viab 66 (no result: b-catenin transl)
Cc1cc(N2CCOCC2)nc(NCc2ccccc2)n1	none
CCOC(=O)N1CCN(C(=O)/C(=C/c2ccc(Cl)cc2)NC(=O)c2ccccc2)CC1	none
C/C(=N\NC(=O)c1cc2c(s1)CCC(C)C2)c1ccncc1 (stereo not drawn)	L major viab 97 (no result: b-catenin transl)
CCN(CC)CCCN(C(=O)c1ccco1)c1nc(-c2ccc(C)cc2)cs1	L major viab 72
COc1ccc(-c2nnc(SCc3nc4ccccc4s3)n2C(C)C)cc1	L major viab 83.8
Cc1cc2cc(C)c3nnc(SCC(=O)Nc4ccc(S(=O)(=O)N5CCCCC5)cc4)n3c2cc1C	L major viab 55.9
CC(C)(C)OC(=O)C(Cc1ccc(OC(C)(C)C)cc1)NC(=O)CNC(=O)CNC(=O)OCc1ccccc1 (stereo not drawn)	none
Cc1c(Cl)ccc2c(C(=O)NCCN3CCCCC3)cc(-c3ccccn3)nc12	L major viab 78.6
Cc1cccc(NC(=S)NCCCN2CCOCC2)c1	none
Cc1ccc(-n2c(=O)c3c(n4cnnc24)-c2ccccc2CC32CCCCC2)cc1	L major viab 96
Cc1ccc(SCc2nc3ncccn3c2Br)cc1	none (no result: APP transl inh, MT stabilize HCS, L major viab)
O=C(NC1CCN(Cc2ccccc2)CC1)c1cncc(Br)c1	L major viab 67
FC(F)Oc1ccc(-n2cc(-c3ccccc3)[n+]3c2CCCCC3)cc1	BaF3 parental 63, Ba/F3 V617F tox 65 (no result: APP transl inh, MT stabilize HCS, L major viab)
COc1ccccc1-c1nn2c(-c3ccc(C(C)(C)C)cc3)nnc2s1	none (no result: APP transl inh, MT stabilize HCS, BaF3 parental, Ba/F3 V617F tox, L major viab)
COc1cccc(OCCCN2CCCCC2)c1	L major viab 96
Cc1sc2nc(SCC(=O)NCc3cccs3)[nH]c(=O)c2c1C	none
COC(=O)c1cc2c(ccn2-c2ccc(F)cc2)n1Cc1ccc(OC)cc1	L major viab 99
CCOc1ccc(NC(c2ccccn2)c2oc(CO)cc(=O)c2O)cc1 (stereo not drawn)	none
CC1CCN(CCCNC(=O)c2cc3sccc3n2C)CC1	L major viab 91.8
